Experimental data reported in ChEMBL document CHEMBL3259806, “Design, synthesis and biological evaluation of novel tripeptidyl epoxyketone derivatives constructed from β-amino acid as proteasome inhibitors” (Bioorg Med Chem, 2014).
Activity calls are given as the source filed them. No cut-off for these calls is given here.

Legend:
26S proteasome = experiment: Inhibition of chymotrypsin-like enzyme activity of purified human 20S proteasome using Suc-Leu-Leu-Val-Tyr-AMC as substrate by fluorescence method; assay type: protein-complex assay
Summary of the method: (§1)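 Purified human 20S proteasome preincubated with compound for 15 min. Fluorogenic substrate Suc-Leu-Leu-Val-Tyr-AMC (50 µM) then added to read chymotrypsin-like activity.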

[1] = molecular target: 26S proteasome (Homo sapiens) (UniProt Q99460+P49721+P20618+P28074+P28062+P28065+P28072+O00487+P25786+P25787+P25788+P25789+P28066+P60900+O14818+Q8TAA3+P40306+A5LHX3+P49720+P28070+Q99436+Q16186+P35998+P62191+P43686+P62333+P17980+P62195+Q13200+O43242+O00232+O00231+Q15008+P51665+Q9UNM6+P55036+P48556+P60896); experiment: Inhibition of chymotrypsin-like enzyme activity of purified human 20S proteasome using Suc-Leu-Leu-Val-Tyr-AMC as substrate at 1 ug/ml by fluorescence method; assay type: protein-complex assay; summary of the method: as §1
RPMI-8226 [2] = experiment: Cytotoxic activity against human RPMI8226 cells after 72 hrs by MTS assay; assay type: functional, cell-based; conditions: RPMI-8226, 72 h
Summary of the method: (§2)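 100 µL cell suspension (10⁴ cells/well) seeded in 96-well plates; compound exposure 72 h, then MTS at 0.5 mg/mL final for 2–4 h. Absorbance read at 490 nm with 690 nm background subtraction. Growth inhibitory ratio = (A_control − A_sample)/A_control.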

[3] = Cytotoxic activity against human NCI-H929 cells after 72 hrs by MTS assay; assay type: functional, cell-based; conditions: NCI-H929, 72 h; summary of the method: as §2
RPMI-8226 [4] = experiment: Induction of apoptosis human RPMI8226 cells assessed as accumulation of poly-ubiquitin at 100 nM after 12 hrs by Western blot analysis; assay type: functional, cell-based
Summary of the method: (§3)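 RPMI 8226 cells in 6-well plates exposed to compounds for 12 h; DMSO as vehicle control. Cells rinsed twice in ice-cold PBS and lysed in 1× SDS loading buffer. Lysates run on 10% SDS–PAGE and transferred to PVDF. Blocked 1 h in 5% milk, primary antibodies 2 h, secondary 1 h, ECL detection. Probed for poly-ubiquitin, PARP, cleaved PARP, β-actin.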

RPMI-8226 [5] = experiment: Induction of apoptosis human RPMI8226 cells assessed as PARP cleavage at 100 nM after 12 hrs by Western blot analysis; assay type: functional, cell-based; summary of the method: as §3

Row | IC50 (26S proteasome) | inhibition [1] | Structure (SMILES) | IC50 (RPMI-8226 [2]) | IC50 [3] | also measured
1 | 360 nM | 72% | CC(C)C[C@H](NC(=O)[C@H](Cc1ccccc1)NC(=O)CC(NC(=O)c1ccc(C#N)cc1)c1ccccc1)C(=O)[C@@]1(C)CO1 (some centres undefined) | 410 nM | 610 nM | –
2 | 170 nM | 84.4% | CC(C)C[C@H](NC(=O)[C@H](Cc1ccccc1)NC(=O)C[C@@H](NC(=O)c1ccc(C(F)(F)F)cc1)c1ccccc1)C(=O)[C@@]1(C)CO1 | 340 nM | 230 nM | –
3 | 340 nM | 84.1% | COc1ccc(C(=O)NC(CC(=O)N[C@@H](Cc2ccccc2)C(=O)N[C@@H](CC(C)C)C(=O)[C@@]2(C)CO2)c2ccccc2)cc1 (some centres undefined) | 1160 nM | 1350 nM | –
4 | – | 0.3% | COc1ccc(C(=O)N[C@@H](Cc2ccccc2)C(=O)NC(CC(=O)N[C@@H](CC(C)C)C(=O)[C@@]2(C)CO2)c2ccccc2)cc1 (some centres undefined) | – | – | Activity (RPMI-8226 [4]): inactive; Activity (RPMI-8226 [5]): inactive
5 | – | 1.56% | CC(C)C[C@H](NC(=O)c1ccccc1)C(=O)NC(CC(=O)N[C@@H](Cc1ccccc1)C(=O)[C@@]1(C)CO1)c1ccccc1 (some centres undefined) | – | – | –
6 | 380 nM | 87.7% | CC(C)C[C@H](NC(=O)[C@H](Cc1ccccc1)NC(=O)CC(NC(=O)c1ccc(F)cc1)c1ccccc1)C(=O)[C@@]1(C)CO1 (some centres undefined) | 1550 nM | 2370 nM | –
7 | – | 0.3% | CC(C)C[C@H](NC(=O)CC(NC(=O)[C@H](Cc1ccccc1)NC(=O)c1ccccc1)c1ccccc1)C(=O)[C@@]1(C)CO1 (some centres undefined) | – | – | –
8 | 340 nM | 85.8% | CC(C)C[C@H](NC(=O)[C@H](Cc1ccccc1)NC(=O)CC(NC(=O)c1cccnc1)c1ccccc1)C(=O)[C@@]1(C)CO1 (some centres undefined) | 4730 nM | 8700 nM | –
9 | 110 nM | 86.1% | CC(C)C[C@H](NC(=O)[C@H](Cc1ccccc1)NC(=O)C[C@@H](NC(=O)c1ccc2ccccc2c1)c1ccccc1)C(=O)[C@@]1(C)CO1 | 230 nM | 170 nM | Activity (RPMI-8226 [4]): Active; Activity (RPMI-8226 [5]): Active
10 | – | 11.8% | CC(C)C[C@H](NC(=O)[C@H](Cc1ccccc1)NC(=O)C[C@H](NC(=O)c1ccc2ccccc2c1)c1ccccc1)C(=O)[C@@]1(C)CO1 | – | – | –
11 | 220 nM | 76% | CC(C)C[C@H](NC(=O)[C@H](Cc1ccccc1)NC(=O)CC(NC(=O)c1ccc(C(F)(F)F)cc1)c1ccccc1)C(=O)[C@@]1(C)CO1 (some centres undefined) | 320 nM | 960 nM | –
12 | 190 nM | 74.8% | CC(C)C[C@H](NC(=O)[C@H](Cc1ccccc1)NC(=O)CC(NC(=O)c1ccc2ccccc2c1)c1ccccc1)C(=O)[C@@]1(C)CO1 (some centres undefined) | 420 nM | 700 nM | –
13 | – | 0.39% | COc1ccc(C(=O)N[C@@H](CC(C)C)C(=O)NC(CC(=O)N[C@@H](Cc2ccccc2)C(=O)[C@@]2(C)CO2)c2ccccc2)cc1 (some centres undefined) | – | – | –
14 | 440 nM | 88.5% | CC(C)C[C@H](NC(=O)[C@H](Cc1ccccc1)NC(=O)CC(NC(=O)c1ccccc1)c1ccccc1)C(=O)[C@@]1(C)CO1 (some centres undefined) | 1680 nM | 2690 nM | –
15 | – | 25.6% | CC(C)C[C@H](NC(=O)[C@H](Cc1ccccc1)NC(=O)C[C@H](NC(=O)c1ccc(C(F)(F)F)cc1)c1ccccc1)C(=O)[C@@]1(C)CO1 | – | – | –
16 | – | 42.3% | CC(C)C[C@H](NC(=O)[C@H](Cc1ccccc1)NC(=O)CC(NC(=O)c1ccco1)c1ccccc1)C(=O)[C@@]1(C)CO1 (some centres undefined) | – | – | –
17 | – | 1.43% | CC(C)C[C@H](NC(=O)c1ccc(F)cc1)C(=O)NC(CC(=O)N[C@@H](Cc1ccccc1)C(=O)[C@@]1(C)CO1)c1ccccc1 (some centres undefined) | – | – | –
18 | – | 47.3% | CC(C)C[C@H](NC(=O)[C@H](Cc1ccccc1)NC(=O)CC(NC(=O)c1ccc(-c2ccccc2)cc1)c1ccccc1)C(=O)[C@@]1(C)CO1 (some centres undefined) | – | – | –
19 | – | 0.37% | CC(C)C[C@H](NC(=O)CC(NC(=O)[C@H](Cc1ccccc1)NC(=O)c1ccc(F)cc1)c1ccccc1)C(=O)[C@@]1(C)CO1 (some centres undefined) | – | – | –

Continued, molecule first:

Row | Structure (SMILES) | IC50 (26S proteasome) | inhibition [1] | IC50 (RPMI-8226 [2]) | IC50 [3] | also measured
20 | CC(C)C[C@H](NC(=O)CC(NC(=O)[C@H](Cc1ccccc1)NC(=O)c1cccnc1)c1ccccc1)C(=O)[C@@]1(C)CO1 (some centres undefined) | – | 0.48% | – | – | –
21 | CC(C)C[C@H](NC(=O)[C@H](Cc1ccccc1)NC(=O)CC(NC(=O)c1cccs1)c1ccccc1)C(=O)[C@@]1(C)CO1 (some centres undefined) | 950 nM | 62.5% | – | – | –
22 | CC(C)C[C@H](NC(=O)c1ccccc1)C(=O)NC(CC(=O)N[C@@H](CC(C)C)C(=O)[C@@]1(C)CO1)c1ccccc1 (some centres undefined) | – | 6.42% | – | – | –
23 | CC(C)C[C@H](NC(=O)[C@H](CCc1ccccc1)NC(=O)CN1CCOCC1)C(=O)N[C@@H](Cc1ccccc1)C(=O)N[C@@H](CC(C)C)C(=O)[C@@]1(C)CO1 [CARFILZOMIB] | – | – | 13.2 nM | 21.3 nM | –
24 | CC(C)C[C@H](NC(=O)[C@H](Cc1ccccc1)NC(=O)CC(NC(=O)c1cnccn1)c1ccccc1)C(=O)[C@@]1(C)CO1 (some centres undefined) | – | 48.6% | – | – | –
25 | CC(C)C[C@H](NC(=O)[C@H](Cc1ccccc1)NC(=O)CC(NC(=O)CN1CCOCC1)c1ccccc1)C(=O)[C@@]1(C)CO1 (some centres undefined) | – | 40% | – | – | –
26 | CC(C)C[C@H](NC(=O)CC(NC(=O)[C@H](Cc1ccccc1)NC(=O)c1cnccn1)c1ccccc1)C(=O)[C@@]1(C)CO1 (some centres undefined) | – | 1.51% | – | – | –
27 | COc1ccc(C(=O)N[C@@H](CC(C)C)C(=O)NC(CC(=O)N[C@@H](CC(C)C)C(=O)[C@@]2(C)CO2)c2ccccc2)cc1 (some centres undefined) | – | 0.56% | – | – | –
28 | CC(C)C[C@H](NC(=O)c1cccnc1)C(=O)NC(CC(=O)N[C@@H](Cc1ccccc1)C(=O)[C@@]1(C)CO1)c1ccccc1 (some centres undefined) | – | 3.16% | – | – | –
29 | CC(C)C[C@H](NC(=O)[C@H](Cc1ccccc1)NC(=O)CC(NC(=O)C1CCOCC1)c1ccccc1)C(=O)[C@@]1(C)CO1 (some centres undefined) | 630 nM | 69.5% | – | – | –
30 | CC(C)C[C@H](NC(=O)[C@H](Cc1ccccc1)NC(=O)c1cnccn1)B(O)O [BORTEZOMIB] | – | – | 7.96 nM | 10.8 nM | –
31 | CC(C)C[C@H](NC(=O)c1ccc(F)cc1)C(=O)NC(CC(=O)N[C@@H](CC(C)C)C(=O)[C@@]1(C)CO1)c1ccccc1 (some centres undefined) | – | 5.46% | – | – | –
32 | CC(C)C[C@H](NC(=O)c1cnccn1)C(=O)NC(CC(=O)N[C@@H](CC(C)C)C(=O)[C@@]1(C)CO1)c1ccccc1 (some centres undefined) | – | 9.01% | – | – | –
33 | CC(C)C[C@H](NC(=O)c1cnccn1)C(=O)NC(CC(=O)N[C@@H](Cc1ccccc1)C(=O)[C@@]1(C)CO1)c1ccccc1 (some centres undefined) | – | 8.7% | – | – | –
34 | CC(C)C[C@H](NC(=O)c1cccnc1)C(=O)NC(CC(=O)N[C@@H](CC(C)C)C(=O)[C@@]1(C)CO1)c1ccccc1 (some centres undefined) | – | 0.84% | – | – | –
